Test [1] concerns Canis familiaris. The test is described as follows: Activity for gastric antisecretory activity in dogs by intrapouch administration and the value ranges between 63.2-76.9. The class given is functional. The conditions noted are these: Canis lupus familiaris, Stomach. The method in brief:
(§1)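 Adult female beagles (6-11 kg) with innervated Pavlov pouches, fasted 24 h with water available. Prostaglandin in isosmotic phosphate buffer pH 7.4 (≤20% ethanol) or vehicle given into the pouch via Thomas cannula after a 30-min basal collection. Canned food fed 30 min later. Juice collected at 30-min intervals for 4 h; acid output = volume × acidity.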

Test [2] deals with Rattus norvegicus. In words: Activity for diarrheagenic effect in rats by intragastric administration. In kind it is functional. The conditions noted are these: po. The method in brief: (§2)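 Adult male Charles River rats (210–230 g), individually housed, fasted 24 h with water ad libitum. Logarithmically graded prostaglandin doses given orally (intragastric), N = 6-12 per group. Diarrhea scored all-or-none over 8 h after dosing. Prostaglandin stock 1 mg/mL in absolute ethanol, diluted in phosphate buffer pH 7.4 to at most 20% ethanol.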

Test [3] relates to Canis familiaris. The test is described as follows: Activity for gastric antisecretory activity in dogs by intrapouch administration and the value ranges between 0.083-0.094. To be noted: Canis lupus familiaris, Stomach. The class given is functional. The method in brief: as §1
The test system of test [4] is Rattus norvegicus. The test is described as follows: Activity for diarrheagenic effect in rats by intragastric administration and the value ranges between 106-698. In kind it is functional. The conditions noted are these: po. The method in brief:
as §2

The test system of test [5] is Canis familiaris. In words: No inhibitory activity (3 ug/kg) for gastric antisecretory activity in dogs by intrapouch administration. In kind it is functional, Canis lupus familiaris, Stomach. The method in brief:
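Food-stimulated Pavlov-pouch beagles were dosed intrapouch, highest dose tested 3.0 µg/kg, in phosphate buffer pH 7.4 with at most 20% ethanol. Gastric juice was collected at 30-min intervals for 4 h after feeding. Percent reduction of total acid output (volume × acidity) from control was calculated.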

In test [6] the test system is Canis familiaris. In words: Activity for gastric antisecretory activity in dogs by intrapouch administration and the value ranges between 0.069-0.096. The class given is functional. To be noted: Canis lupus familiaris, Stomach. In short, it runs like this: as §1
Test [7] has as its system Rattus norvegicus. In words: Activity for diarrheagenic effect in rats by intragastric administration and the value ranges between 141-1134. The class given is functional. To be noted: po. The method in brief:
as §2

For test [8], the system named is Canis familiaris. The test is described as follows: Activity for gastric antisecretory activity in dogs by intrapouch administration. In kind it is functional. To be noted: Canis lupus familiaris, Stomach. In short, it runs like this:
as §1

The test system of test [9] is Canis familiaris. The test is described as follows: Activity for gastric antisecretory activity in dogs by intrapouch administration and the value ranges between 0.017-0.032. The class given is functional. The conditions noted are these: Canis lupus familiaris, Stomach. The method in brief: as §1
For test [10], the system named is Rattus norvegicus. In words: Activity for diarrheagenic effect in rats by intragastric administration and the value ranges between 37-77. The class given is functional. To be noted: po. In short, it runs like this: as §2
For test [11], the system named is Canis familiaris. In words: Activity for gastric antisecretory activity in dogs by intrapouch administration and the value ranges between 0.06-0.12. In kind it is functional. To be noted: Canis lupus familiaris, Stomach. The method in brief: as §1
Test [12] relates to Rattus norvegicus. The test is described as follows: Activity for diarrheagenic effect in rats by intragastric administration and the value ranges between 947-1848. In kind it is functional. The conditions noted are these: po. In short, it runs like this:
as §2

Each structure is given as a SMILES string. Bounds are passed on as bounds.

As a reminder, the ED50 is the midpoint of the dose-response relation. Usually Inhibition stands for the relative decrease from the control value, in per cent.

With `COC(=O)CC/C=C\CC[C@H]1C(=O)C[C@@H](O)[C@@H]1/C=C/CC(C)(O)CCC1CCCCC1` (stereo partly drawn), the results for the ED50 with Canis familiaris [1] and in the test with Rattus norvegicus [2] were 70 µg/kg and > 3160 µg/kg, respectively.

Consider `COC(=O)CC/C=C\CC[C@H]1C(=O)C[C@@H](O)[C@@H]1/C=C/CC(C)(O)CCC1CC1` (stereo partly drawn), for which the ED50 in the test with Canis familiaris [3] was determined as 0.09 µg/kg; with Rattus norvegicus [4] it was 273 µg/kg.

`COC(=O)CC/C=C\CC[C@H]1C(=O)C[C@@H](O)[C@@H]1/C=C/CC(C)(O)CCCCO` (stereo partly drawn) showed an Inhibition in the test with Canis familiaris [5] of 0%.

Regarding `COC(=O)CC/C=C\CC[C@H]1C(=O)C[C@@H](O)[C@@H]1/C=C/CC(C)(O)CCC1CCC1` (stereo partly drawn), the ED50 came to 0.09 µg/kg in the test on Canis familiaris [6] and 316 µg/kg in the test on Rattus norvegicus [7].

For the molecule `COC(=O)CC/C=C\CC[C@H]1C(=O)C[C@@H](O)[C@@H]1/C=C/CC(C)(O)CCC1CCCCCC1` (stereo partly drawn), the ED50 in the test with Canis familiaris [8] is ~95 µg/kg; in the test with Rattus norvegicus [2], > 3160 µg/kg.

Consider `CCCCC(C)(O)C/C=C/[C@H]1[C@H](O)CC(=O)[C@@H]1CC/C=C\CCC(=O)OC` (stereo partly drawn) [ENISOPROST], for which the ED50 amounted to 0.023 µg/kg with Canis familiaris [9] and 49 µg/kg in the test with Rattus norvegicus [10].

Consider `COC(=O)CC/C=C\CC[C@H]1C(=O)C[C@@H](O)[C@@H]1/C=C/CC(C)(O)CCC1CCCC1` (stereo partly drawn), for which the ED50 in the test with Canis familiaris [11] is 0.09 µg/kg; in the test with Rattus norvegicus [12], 1310 µg/kg.
